# pIC50: −log10 of the molar value.
# Target: T1, A disintegrin and metalloproteinase with thrombospondin motifs 5 (Homo sapiens) (UniProt Q9UNA0)
# T1 sequence (whole entry): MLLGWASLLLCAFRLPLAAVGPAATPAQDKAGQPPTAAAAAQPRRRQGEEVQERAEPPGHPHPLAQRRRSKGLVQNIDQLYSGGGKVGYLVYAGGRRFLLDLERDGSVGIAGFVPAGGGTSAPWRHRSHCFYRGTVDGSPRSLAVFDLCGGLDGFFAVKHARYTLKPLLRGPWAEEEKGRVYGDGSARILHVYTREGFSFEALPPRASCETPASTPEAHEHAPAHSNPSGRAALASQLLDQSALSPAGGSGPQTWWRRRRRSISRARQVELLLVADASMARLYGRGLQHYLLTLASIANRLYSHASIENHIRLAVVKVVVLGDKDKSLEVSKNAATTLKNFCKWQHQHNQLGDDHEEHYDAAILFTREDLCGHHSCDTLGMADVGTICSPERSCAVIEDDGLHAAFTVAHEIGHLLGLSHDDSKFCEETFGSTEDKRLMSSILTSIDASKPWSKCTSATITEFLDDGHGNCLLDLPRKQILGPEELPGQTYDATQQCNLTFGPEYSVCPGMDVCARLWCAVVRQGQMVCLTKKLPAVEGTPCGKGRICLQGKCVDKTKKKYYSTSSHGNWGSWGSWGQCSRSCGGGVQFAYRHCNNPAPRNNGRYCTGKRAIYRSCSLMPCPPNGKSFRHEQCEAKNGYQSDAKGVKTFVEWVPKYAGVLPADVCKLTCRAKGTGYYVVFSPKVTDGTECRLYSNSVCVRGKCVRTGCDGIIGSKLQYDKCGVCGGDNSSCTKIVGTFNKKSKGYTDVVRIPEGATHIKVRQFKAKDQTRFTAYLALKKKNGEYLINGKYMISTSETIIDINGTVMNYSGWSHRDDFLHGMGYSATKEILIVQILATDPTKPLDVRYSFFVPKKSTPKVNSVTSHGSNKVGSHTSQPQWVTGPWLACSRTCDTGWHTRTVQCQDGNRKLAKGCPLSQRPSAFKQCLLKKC
# Assay: Inhibition of ADAMTS5 at 20 uM by FRET assay
# How it was run: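 Percent inhibition of aggrecanase-2 (ADAMTS-5) measured at a single 20 µM compound level. Reported values are means of two experiments, with standard deviations of ±10%.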
row,Compound,inhibition [%]
1,COc1ccc(CSc2c(/C=C3\SC(=S)NC3=O)c(C(F)(F)F)nn2C)cc1,53
2,Cn1nc(C(F)(F)F)c(/C=C2\SC(=S)NC2=O)c1SCc1ccccc1,44
3,Cn1nc(C(F)(F)F)c(/C=C2\SC(=S)NC2=O)c1Sc1ccc(Cl)cc1,47
4,Cn1nc(C(F)(F)F)c(/C=C2\SC(=S)NC2=O)c1SCc1cccs1,40
5,CN1CCN(c2c(CC3SC(=S)NC3=O)c(C(F)(F)F)nn2-c2ccccc2)CC1 (stereo unspecified),< 40
6,O=C1NC(=S)S/C1=C\c1c(C(F)(F)F)nn(-c2ccccc2)c1SCc1ccco1,42
7,O=C1NC(=S)SC1Cc1c(C(F)(F)F)nn(-c2ccccc2)c1SCc1ccco1 (stereo unspecified),42
8,COc1ccc(CCOc2c(/C=C3\SC(=S)NC3=O)c(C(F)(F)F)nn2-c2ccccc2)cc1,31
9,CN1CCN(c2c(/C=C3\SC(=S)NC3=O)c(C(F)(F)F)nn2-c2ccccc2)CC1,45
10,Cn1nc(C(F)(F)F)c(/C=C2\SC(=S)NC2=O)c1Sc1ccccc1,28

# Target: T2, A disintegrin and metalloproteinase with thrombospondin motifs 4 (Homo sapiens, UniProt O75173)
# T2 sequence (O75173 whole entry): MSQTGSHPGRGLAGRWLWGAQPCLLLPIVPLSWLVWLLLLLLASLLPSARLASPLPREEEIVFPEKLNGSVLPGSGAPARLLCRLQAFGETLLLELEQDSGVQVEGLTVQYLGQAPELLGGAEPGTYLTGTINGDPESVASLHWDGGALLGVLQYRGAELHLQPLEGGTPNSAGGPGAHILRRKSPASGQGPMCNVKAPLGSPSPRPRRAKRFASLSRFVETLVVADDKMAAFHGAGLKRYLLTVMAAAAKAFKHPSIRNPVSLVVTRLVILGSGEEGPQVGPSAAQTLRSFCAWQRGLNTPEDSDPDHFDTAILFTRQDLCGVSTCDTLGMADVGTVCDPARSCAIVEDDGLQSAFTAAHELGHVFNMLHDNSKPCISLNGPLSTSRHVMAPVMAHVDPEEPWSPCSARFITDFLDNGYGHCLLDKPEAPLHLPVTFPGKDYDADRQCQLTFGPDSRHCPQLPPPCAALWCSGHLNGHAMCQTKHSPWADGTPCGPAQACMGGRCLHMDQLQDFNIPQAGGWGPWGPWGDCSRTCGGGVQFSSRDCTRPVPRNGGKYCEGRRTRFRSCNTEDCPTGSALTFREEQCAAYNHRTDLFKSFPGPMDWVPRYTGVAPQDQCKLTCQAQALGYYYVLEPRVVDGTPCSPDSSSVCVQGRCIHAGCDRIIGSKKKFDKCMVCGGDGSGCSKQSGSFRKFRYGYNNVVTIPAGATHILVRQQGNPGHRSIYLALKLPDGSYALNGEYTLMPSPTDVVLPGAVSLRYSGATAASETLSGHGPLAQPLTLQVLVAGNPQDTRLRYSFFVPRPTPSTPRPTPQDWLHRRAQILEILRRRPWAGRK
# Assay: Inhibition of ADAMTS4 by FRET assay
row,Compound,pIC50
1,Cn1nc(C(F)(F)F)c(/C=C2\SC(=S)NC2=O)c1SCc1ccc(C(C)(C)C)cc1,5.12

# Target: T3, A disintegrin and metalloproteinase with thrombospondin motifs 5 (Homo sapiens, UniProt Q9UNA0)
# T3 sequence (Q9UNA0 whole entry): T1 sequence (whole entry)
# Assay: Inhibition of ADAMTS5 by FRET assay
# How it was run: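 Aggrecanase-2 (ADAMTS-5) inhibition reported as IC50 in µM. Values are means of two independent experiments, with standard deviations of ±10%.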
row,Compound,pIC50
1,Cn1nc(C(F)(F)F)c(/C=C2\SC(=S)NC2=O)c1N1CCN(c2ccc(Cl)cc2)CC1,5.05
2,O=C1NC(=S)S/C1=C\c1c(C(F)(F)F)nn(C2CCCCC2)c1SCc1ccc(Cl)cc1,5.38
3,O=C1NC(=S)S/C1=C\c1c(-c2ccccc2)nn(-c2ccccc2)c1SCc1cccs1,5.43
4,Cn1nc(C(F)(F)F)c(/C=C2\SC(=S)NC2=O)c1SCc1ccc(C(C)(C)C)cc1,5.66
5,CN1CCN(c2c(/C=C3\SC(=S)NC3=O)c(-c3ccccc3)nn2-c2ccccc2)CC1,5.34
6,O=C1NC(=S)S/C1=C\c1c(C(F)(F)F)nn(-c2ccccc2)c1OCCc1cccs1,5.04
7,Cn1nc(-c2ccccc2)c(/C=C2\SC(=S)NC2=O)c1SCc1ccco1,4.85
8,Cn1nc(C(F)(F)F)c(/C=C2\SC(=S)NC2=O)c1SCc1ccccc1Cl,4.63
9,O=C1NC(=S)S/C1=C\c1c(-c2ccccc2)nn(C2CCCCC2)c1N1CCN(c2ncccn2)CC1,5.10
10,Cn1nc(C(F)(F)F)c(/C=C2\SC(=S)NC2=O)c1SCc1ccc(Cl)cc1,5.96
11,O=C1NC(=S)S/C1=C\c1c(-c2ccccc2)nn(-c2ccccc2)c1SCc1ccco1,5.17
12,O=C1NC(=S)S/C1=C\c1c(C(F)(F)F)nn(C2CCCCC2)c1N1CCN(c2ncccn2)CC1,4.93
13,O=C1NC(=S)S/C1=C\c1c(C(F)(F)F)nn(-c2ccccc2)c1N1CCN(c2ccc(Cl)cc2)CC1,5.68
14,O=C1NC(=S)SC1Cc1c(C(F)(F)F)nn(-c2ccccc2)c1SCc1ccc(Cl)cc1 (stereo unspecified),5.24
15,Cc1ccc(Sc2c(/C=C3\SC(=S)NC3=O)c(-c3ccccc3)nn2C)cc1,5.08
16,O=C1NC(=S)S/C1=C\c1c(C(F)(F)F)nn(-c2ccccc2)c1OCCc1ccc(Cl)cc1,5.38
17,O=C1NC(=S)S/C1=C\c1c(-c2ccccc2)nn(C2CCCCC2)c1SCc1ccco1,5.34
18,O=C1NC(=S)S/C1=C\c1c(C(F)(F)F)nn(-c2ccccc2)c1SCc1ccc(Cl)cc1,5.60
19,O=C1NC(=S)S/C1=C\c1c(C(F)(F)F)nn(-c2ccccc2)c1OCCc1ccc(F)cc1,5.15
20,O=C1NC(=S)S/C1=C\c1c(C(F)(F)F)nn(-c2ccccc2)c1SCc1ccccc1,4.77
